Source: ChEMBL document CHEMBL1121372, “Synthesis and antihypertensive activity of 5-amino-2-pyridinecarboxylic acid derivatives” (1980)
The source made the active and inactive calls. No cut-off for these calls is given here.

How the values were obtained:
Rattus norvegicus [1] = experiment: The compound was tested for antihypertensive effect in spontaneously hypertensive rat (SHR), expressed as fall in blood pressure (BP) at 50 mg/kg dose given orally; format: functional; settings: route oral
Method in brief: (§1)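 Male SHR, about 16 weeks old, with systolic pressure above 150 mmHg, held in restraint cages. Tail-cuff occlusion was raised to 250 mmHg and then lowered, after 1 h acclimation and at least 3 baseline readings. Dosing was by daily gavage in 3% cornstarch/5% PEG-400/Tween 80 for 2 or 4 days, with 4–6 rats per drug. Readings at 1, 2, 3 and 24 h; peak fall reported.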

Rattus norvegicus [2] = experiment: The compound was tested for antihypertensive effect in spontaneously hypertensive rat (SHR), expressed as fall in blood pressure (BP) at 100 mg/kg dose given orally; format: functional; settings: route oral; method in brief: as §1
Rattus norvegicus [3] = experiment: The compound was tested for antihypertensive effect in spontaneously hypertensive rat (SHR), expressed as fall in blood pressure (BP) at 50 mg/kg dose given orally; Inactive; format: functional, organism-based; parameters: dose 50 mg/kg; method in brief: as §1
Rattus norvegicus [4] = experiment: Antihypertensive effect in spontaneously hypertensive rat (SHR), expressed as fall in blood pressure (BP) at 50 mg/kg dose given orally; format: functional; settings: route oral; method in brief: as §1
Canis familiaris [5] = experiment: Antihypertensive activity in unanesthetized renal hypertensive dogs measured as mean Blood Pressure at 100 mg per kg dose after peroral administration on day 2((p<0.05); format: functional, Canis lupus familiaris; settings: route oral
Method in brief: (§2)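 Renal hypertensive dogs, unanesthetized. Test compound given orally once daily as a solid in a gelatin capsule. Blood pressure was taken at 1.5, 3, 6 and 24 h after each daily dose. Activity is the maximum change in mean blood pressure or heart rate over each daily session. Values are mean ± SE, with significance marked at p < 0.05.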

Canis familiaris [6] = experiment: Antihypertensive activity in unanesthetized renal hypertensive dogs measured as Heart Rate (HR) (beats/min) at 100 mg per kg dose after peroral administration on day 2; format: functional, Canis lupus familiaris; settings: route oral; method in brief: as §2
Canis familiaris [7] = experiment: Antihypertensive activity in unanesthetized renal hypertensive dogs measured as mean Blood Pressure at 100 mg per kg dose after peroral administration on day1; format: functional, Canis lupus familiaris; parameters: unit not given beside the values; settings: route oral; method in brief: as §2
Canis familiaris [8] = experiment: Antihypertensive activity in unanesthetized renal hypertensive dogs measured as Heart Rate (HR) (beats/min) at 100 mg per kg dose after peroral administration on day1; format: functional, Canis lupus familiaris; settings: route oral; method in brief: as §2
Canis familiaris [9] = experiment: Antihypertensive activity in unanesthetized renal hypertensive dogs measured as mean Blood Pressure at 100 mg per kg dose after peroral administration on day 3; format: functional, Canis lupus familiaris; settings: route oral; method in brief: as §2
Canis familiaris [10] = experiment: Antihypertensive activity in unanesthetized renal hypertensive dogs measured as Heart Rate (HR) (beats/min) at 100 mg per kg dose after peroral administration on day 3; format: functional, Canis lupus familiaris; settings: route oral; method in brief: as §2
Canis familiaris [11] = experiment: Antihypertensive activity in unanesthetized renal hypertensive dogs measured as Heart Rate (HR) (beats/min) at 60 mg per kg dose after peroral administration on day 2; format: functional, Canis lupus familiaris; settings: route oral
Method in brief: (§3)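 Renal hypertensive dogs, unanesthetized. Drug given orally once daily as solid in gelatin capsule. Blood pressure and heart rate read at 1.5, 3, 6 and 24 h after each dose. Value is the maximum change over the daily monitored session, mean ± SE. MBP in mm Hg, HR in beats/min, p < 0.05 flagged.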

Canis familiaris [12] = experiment: Antihypertensive activity in unanesthetized renal hypertensive dogs measured as Heart Rate (HR) (beats/min) at 60 mg per kg dose after peroral administration on day1; format: functional, Canis lupus familiaris; settings: route oral; method in brief: as §3
Canis familiaris [13] = experiment: Antihypertensive activity in unanesthetized renal hypertensive dogs measured as mean Blood Pressure at 60 mg per kg dose after peroral administration on day1; format: functional, Canis lupus familiaris; settings: route oral; method in brief: as §3
Canis familiaris [14] = experiment: Antihypertensive activity in unanesthetized renal hypertensive dogs measured as mean Blood Pressure at 60 mg per kg dose after peroral administration on day 3; format: functional, Canis lupus familiaris; settings: route oral; method in brief: as §3
Canis familiaris [15] = experiment: Antihypertensive activity in unanesthetized renal hypertensive dogs measured as Heart Rate (HR) (beats/min) at 60 mg per kg dose after peroral administration on day 3; format: functional, Canis lupus familiaris; settings: route oral; method in brief: as §3
Canis familiaris [16] = experiment: Antihypertensive activity in unanesthetized renal hypertensive dogs measured as mean Blood Pressure at 60 mg per kg dose after peroral administration on day 2; format: functional, Canis lupus familiaris; settings: route oral; method in brief: as §3
Canis familiaris [17] = experiment: Antihypertensive activity in unanesthetized renal hypertensive dogs measured as mean Blood Pressure at 100 mg per kg dose after peroral administration on day 2 (p<0.05); format: functional, Canis lupus familiaris; settings: route oral; method in brief: as §2
Canis familiaris [18] = experiment: Antihypertensive activity in unanesthetized renal hypertensive dogs measured as Heart Rate (HR) (beats/min) at 100 mg per kg dose after peroral administration on day 2 (p<0.05); format: functional, Canis lupus familiaris; settings: route oral; method in brief: as §2
Rattus norvegicus [19] = experiment: The compound was tested for antihypertensive effect in spontaneously hypertensive rat (SHR), expressed as fall in blood pressure (BP) at 25 mg/kg dose given orally; format: functional; settings: route oral; method in brief: as §1
Canis familiaris [20] = experiment: Antihypertensive activity in unanesthetized renal hypertensive dogs measured as mean Blood Pressure at 100 mg per kg dose after peroral administration on day 2; format: functional, Canis lupus familiaris; settings: route oral; method in brief: as §2
Rattus norvegicus [21] = experiment: The compound was tested for antihypertensive effect in spontaneously hypertensive rat (SHR), expressed as fall in blood pressure (BP) at 10 mg/kg dose given orally; format: functional; settings: route oral
Canis familiaris [22] = experiment: Antihypertensive activity in unanesthetized renal hypertensive dogs measured as Heart Rate (HR) (beats/min) at 100 mg per kg dose after peroral administration on day 3 p<0.05; format: functional, Canis lupus familiaris; settings: route oral; method in brief: as §2
Canis familiaris [23] = experiment: Antihypertensive activity in unanesthetized renal hypertensive dogs measured as mean Blood Pressure at 100 mg per kg dose after peroral administration on day 4; format: functional, Canis lupus familiaris; settings: route oral; method in brief: as §2
Canis familiaris [24] = experiment: Antihypertensive activity in unanesthetized renal hypertensive dogs measured as Heart Rate (HR) (beats/min) at 100 mg per kg dose after peroral administration on day 4; format: functional, Canis lupus familiaris; settings: route oral; method in brief: as §2
Canis familiaris [25] = experiment: Antihypertensive activity in unanesthetized renal hypertensive dogs measured as Heart Rate (HR) (beats/min) at 100 mg per kg dose after peroral administration on day1 (p<0.05); format: functional, Canis lupus familiaris; settings: route oral; method in brief: as §2
Rattus norvegicus [26] = experiment: The compound was tested for antihypertensive effect in spontaneously hypertensive rat (SHR), expressed as fall in blood pressure (BP) at 100 mg/kg dose given orally; Inactive; format: functional, organism-based; parameters: dose 100 mg/kg; method in brief: as §1
Rattus norvegicus [27] = experiment: The compound was tested for antihypertensive effect in spontaneously hypertensive rat (SHR), expressed as fall in blood pressure (BP) at 50 mg/kg dose given per orally; format: functional; settings: route oral; method in brief: as §1

CC(Nc1ccc(C(=O)O)nc1)c1ccc(F)cc1 (stereo unspecified)
BP (Rattus norvegicus [1]): >40 mmHg

CCC(=O)N(Cc1cccc(Cl)c1)c1ccc(C(=O)O)nc1
BP (Rattus norvegicus [2]): <20 mmHg

N#Cc1ccc(NCc2ccc(F)cc2)cn1
BP (Rattus norvegicus [3]): inactive

O=C(O)c1ccc(NCCCc2ccccc2)cn1
BP (Rattus norvegicus [2]): >40 mmHg

COc1cc(CNc2ccc(C(=O)O)nc2)cc(OC)c1OC
BP (Rattus norvegicus [4]): <20 mmHg

O=C(O)c1ccc(NCc2cccc(Cl)c2)cn1
MBP (Canis familiaris [5]): -9 | HR (Canis familiaris [6]): 11 | MBP (Canis familiaris [7]): -15 | Maximum change in heart rate (Canis familiaris [8]): 16 | BP (Rattus norvegicus [2]): >60 mmHg | MBP (Canis familiaris [9]): -4 | HR (Canis familiaris [10]): 11

CCCCc1ccc(C(=O)O)nc1 [FUSARIC ACID]
HR (Canis familiaris [11]): 35 | HR (Canis familiaris [12]): 32 | BP (Rattus norvegicus [2]): >60 mmHg | MBP (Canis familiaris [13]): -50 | MBP (Canis familiaris [14]): -30 | HR (Canis familiaris [15]): 33 | MBP (Canis familiaris [16]): -45

CN(Cc1cccc(Br)c1)c1ccc(C(=O)O)nc1
BP (Rattus norvegicus [4]): >40 mmHg

CN(Cc1cccc(Oc2ccccc2)c1)c1ccc(C(=O)O)nc1
BP (Rattus norvegicus [4]): >20 mmHg

O=C(O)c1ccc(NCc2cccnc2)cn1
BP (Rattus norvegicus [2]): <20 mmHg

CN(C)C(=O)c1ccc(NCc2ccc(F)cc2)cn1
BP (Rattus norvegicus [4]): >60 mmHg | Maximum change in heart rate (Canis familiaris [8]): 20 | MBP (Canis familiaris [17]): -67 | HR (Canis familiaris [18]): 112

CCNC(=O)c1ccc(NCc2ccc(F)cc2)cn1
BP (Rattus norvegicus [3]): inactive

CN(Cc1cccc(Cl)c1)c1ccc(C(=O)O)nc1
BP (Rattus norvegicus [19]): >40 mmHg | MBP (Canis familiaris [20]): -25 | MBP (Canis familiaris [7]): -21 | BP (Rattus norvegicus [4]): >80 mmHg | BP (Rattus norvegicus [2]): >80 mmHg

O=C(O)c1ccc(NCc2ccccc2)cn1
BP (Rattus norvegicus [19]): >60 mmHg | BP (Rattus norvegicus [21]): >40 mmHg | MBP (Canis familiaris [20]): -14 | HR (Canis familiaris [6]): 61 | HR (Canis familiaris [22]): 52 | MBP (Canis familiaris [23]): -6 | MBP (Canis familiaris [7]): -32 | BP (Rattus norvegicus [4]): >80 mmHg | MBP (Canis familiaris [9]): -13 | HR (Canis familiaris [24]): 48 | HR (Canis familiaris [25]): 74

O=C(O)c1ccc(NCc2cc(Cl)cc(Cl)c2)cn1
BP (Rattus norvegicus [4]): >60 mmHg

O=C(O)c1ccc(N(Cc2cccc(Cl)c2)Cc2cccc(Cl)c2)cn1
BP (Rattus norvegicus [2]): >20 mmHg

O=C(O)c1ccc(NCc2cccc(Br)c2)cn1
BP (Rattus norvegicus [4]): >20 mmHg

COC(=O)c1ccc(NCc2ccc(Cl)cc2)cn1
BP (Rattus norvegicus [2]): >60 mmHg

Cc1cccc(CN(C)c2ccc(C(=O)O)nc2)c1
BP (Rattus norvegicus [4]): >20 mmHg

O=C(Nc1ccc(C(=O)O)nc1)c1ccccc1
BP (Rattus norvegicus [2]): >20 mmHg

CCCCS(=O)(=O)Nc1ccc(C(=O)O)nc1
BP (Rattus norvegicus [26]): inactive

COC(=O)c1ccc(N(C)Cc2cccc(Cl)c2)cn1
BP (Rattus norvegicus [4]): >20 mmHg

CCCCNc1ccc(C(=O)OC)nc1
BP (Rattus norvegicus [27]): <20 mmHg

O=Cc1ccc(NCc2ccc(F)cc2)cn1
BP (Rattus norvegicus [4]): >80 mmHg

CN(Cc1ccccc1)c1ccc(C(=O)O)nc1
BP (Rattus norvegicus [4]): >40 mmHg

CCOC(=O)Nc1ccc(C(=O)OC)nc1
BP (Rattus norvegicus [26]): inactive

COc1cccc(CN(C)c2ccc(C(=O)O)nc2)c1
BP (Rattus norvegicus [4]): >20 mmHg

O=C(O)c1ccc(NCc2ccccc2Cl)cn1
BP (Rattus norvegicus [2]): >60 mmHg

O=C(O)c1ccc(Nc2ccccc2)cn1
BP (Rattus norvegicus [3]): inactive

COC(=O)c1ccc(NCc2ccc(F)cc2)cn1
BP (Rattus norvegicus [4]): >60 mmHg

OCc1ccc(NCc2cccc(Cl)c2)cn1
BP (Rattus norvegicus [4]): > 40 mmHg

COc1ccc(CNc2ccc(C(=O)O)nc2)cc1F
BP (Rattus norvegicus [4]): >20 mmHg
